# Screens as filed in PubChem.
# GRIN3A LBD mod: modulators (binders) of human NR3A ligand-binding domain; NR3A LBD differential scanning fluorimetry, Tm shift; 0% = protein alone, 100% = glycine-bound protein; Tm shift relative to glycine control, % at 25 µM; 340,000 compounds, 2.5% hits;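 active = melting temperature shift of at least 10% of the positive control shift, at one fixed dose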
# T cruzi inh: T. cruzi replication inhibition; T. cruzi beta-gal in NIH3T3, luminescence, 90 h; inhibition, % (no concentration beside the values); 300,000 compounds, 1.4% hits;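 active = mean inhibition across valid replicates above about 55%, limit read from the data; inconclusive = mean below that limit but half or more replicates reach it; inactive = mean below it, under half of replicates reach it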;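 also: signal also drops with host cell toxicity which is not excluded here; 0% = plate median of DMSO wells and 100% = zero luminescence signal; higher percent means less beta-gal luminescence so fewer parasites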
#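 Material: NIH/3T3 host cells with β-galactosidase reporter T. cruzi; Input: 5,000 host fibroblasts per well; Medium: DMEM, 2% fetal bovine serum; Compound: 50 nL DMSO compound solution per well; Schedule: 3 h host attachment, then at least 90 h co-culture; Detection: luminescent β-galactosidase signal after 60 min lysis.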
# PREPL inh: inhibitors of human prolyl oligopeptidase-like enzyme PREPL; AID 2751; inhibition, % at 5.96 µM; 320,000 compounds, 0.68% hits; Q4J6C6; recombinant PREPL, fluorescence polarization activity-based probe; in the data active = inhibition above about 43%;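 also: 0% = enzyme with DMSO and 100% = wells lacking enzyme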
# Beta cell apopt: beta cell apoptosis inhibition. INS-1E cytokine-induced death, ATP luminescence, 48 h; percent of positive-control rescue, neutral wells zero. 300,000 compounds, 0.8% hits. protection from apoptosis, % (concentration not given with the values);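 active = Every replicate reaches about 75%, or at least half do and their mean reaches it too, limit read from the data; inconclusive = At least half of replicates reach the limit but their mean does not; inactive = Under half of replicates reach the limit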;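 also: 0% = cytokine-treated negative control wells and 100% = positive control rescue; higher means more ATP so stronger rescue from cytokine killing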
# CSC inhib: cancer stem cell inhibition. cancer stem cell-like cells viability, luminescence. inhibition, % at 7.5 µM. 300,000 compounds, 1.1% hits. AID 2717; in the data active = inhibition above about 75%; inconclusive = no clear call, values can overlap the other calls; tested in HMLE shEcad cells
# CHOP inhibitor: CHOP inhibition in unfolded protein response; CHO-K1 CHOP-promoter luciferase, tunicamycin-induced, 15-18 h; inhibition, % at 10 µM; 220,000 compounds, 3.8% hits;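 active = compounds that reduced the stress-induced luciferase reporter signal by more than about 70% of percent inhibition, limit read from the data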;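 also: 0% = tunicamycin plus vehicle and 100% = wells without tunicamycin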
# Numbers without * were called inactive; u = inconclusive; x = no result shown. The list is not random: actives were taken first. Their share in the collection is about 6.7%.
SMILES,GRIN3A LBD mod,T cruzi inh,PREPL inh,Beta cell apopt,CSC inhib,CHOP inhibitor
CC(C)c1nc(SCC(=O)N2CCCc3ccccc32)c2c(=O)n(C)c(=O)n(C)c2n1,0,25,4,14,26,88*
CCc1ccc(OC)c(S(=O)(=O)Nc2ccc(Cc3ccncc3)cc2)c1,0,26,7,101*,23,x
COc1cc(/C=N/Nc2ccc(C(F)(F)F)cn2)ccc1O,30*,6,25,-6,19,28
Cc1ccc(S(=O)(=O)N2[C@@H](c3ccccc3F)C(C(=O)O)=CC[C@H]2c2cccs2)cc1,1,x,3,1,-9,x
CC1(C)OC(=O)C(=CNC(=O)c2c(F)cccc2F)C(=O)O1,-4,-20,2,-5,-5,73*
CCN1CCN(c2ncnc3c2c(-c2ccccc2)cn3-c2ccc(F)cc2)CC1,-9,20,3,2,-7,-12
Cc1ccc(S(=O)(=O)NNC(=O)C2Cc3c(ccc4ccccc34)O2)cc1 (centres undefined),5,-12,-40,3,1,28
Oc1ccc(-c2nc(-c3ccc(O)c(O)c3)cs2)cc1,21*,-28,12,26,58,x
O=C(Nc1nnc(Cc2ccc(F)cc2)s1)Nc1ccccc1F,2,-8,-20,-5,26,x
COc1ccc(Nc2nc(NC(C)(C)C)nc(N3CCOCC3)n2)c(OC)c1,0,59*,4,-4,-1,-7
O=[N+]([O-])c1nn(-c2ccc3c(c2)OCCO3)n(O)c1=Nc1ccccc1,-7,41,-2,5,9,88*
CCC(C)n1c(S(=O)(=O)O)nc2ccccc21 (centres undefined),2,4,10,1,-5,34
Cc1ccc(COC(=O)CCc2nc3ccccc3c(=O)[nH]2)cc1,0,7,-6,-12,-19,0
CCn1c(=O)c(C(=O)NCCc2ccccc2)c(O)c2ccccc21,1,22,-7,-2,95*,28
COc1cc2sc(-c3ccccc3OC)c(-c3ccc(OCCN4CCCCC4)cc3)c2cc1OC,-7,x,26,124*,104*,x
CCOc1ccccc1CNC(=O)C1Cc2cc(S(=O)(=O)N3CCCCC3)ccc2N1C(C)=O (centres undefined),-3,6,1,x,1,x
CN(C)S(=O)(=O)NCCNC(=O)c1cc(OCC(F)(F)F)ccc1OCC(F)(F)F,-4,-12,2,-13,-7,14
COc1ccc(-c2ccc3oc(-c4ccc(OC)cc4)c(C#CC4(O)CCCCC4)c3c2)cc1,5,32,18,0,77*,x
O=C(COC(=O)CNC(=O)c1cccc(OC(F)F)c1)NNC(=O)c1ccccc1,-2,x,-1,0,x,x
CCN1C(=O)C(=O)N(CC(=O)c2cc(C)n(C3CC3)c2C)C1=O,-1,x,0,-2,-2,x
COc1cccc(CN2CCN(Cc3nc4c(s3)CCCC4)CC2CCO)c1 (centres undefined),-1,35,13,-3,-8,1
O=C1OC(c2ccccc2)(c2ccc3cc(O)ccc3c2)c2ccccc21 (centres undefined),10*,x,x,x,x,x
CCOC(=O)c1ccc(NC(=O)C(=O)NCCc2ccc(OC)cc2)cc1,0,-31,3,-7,-6,25
CCc1ccccc1NC(=O)C1CCCN(S(=O)(=O)c2ccc3c(c2)CC(C)N3C(C)=O)C1 (centres undefined),-2,18,-6,1,-6,x
Cc1[nH]c2ccccc2c1C(=O)/C=C/c1ccccc1Cl,27*,14,12,x,48,90*
SMILES,GRIN3A LBD mod,T cruzi inh,PREPL inh,Beta cell apopt,CSC inhib,CHOP inhibitor
Cc1ccc(NC(=O)CN(c2ccc(Cl)cc2)S(=O)(=O)c2cc([N+](=O)[O-])ccc2Cl)c(C)c1,1,59*,13,25,45,15
COc1cc(C)ccc1OCc1cc(C(=O)N(C)CCCN2CCOCC2)no1,0,5,15,-5,-1,x
CC(O)(c1ccc(Cl)cc1)C(c1ccccc1)c1ccccn1 (centres undefined),5,x,x,x,x,x
COc1ccc(O)c(/C=N/NC(=S)NCCc2ccccc2)c1,36*,-6,1,21,56,x
Cc1ccc(C(=O)NC(Cc2cccc(F)c2)C(=O)O)cc1 (centres undefined),-2,x,x,x,x,x
CCOc1ccc(-c2noc(CCC(=O)O)n2)cc1,-1,-1,4,0,-7,85*
